Experimental findings from ChEMBL document CHEMBL1156309, “Design and optimization of a substituted amino propanamide series of renin inhibitors for the treatment of hypertension” (Bioorg Med Chem Lett, 2010) are described below.

For data set [1], the target named is T1, Renin (Homo sapiens, UniProt P00797).
T1 sequence (P00797 whole entry): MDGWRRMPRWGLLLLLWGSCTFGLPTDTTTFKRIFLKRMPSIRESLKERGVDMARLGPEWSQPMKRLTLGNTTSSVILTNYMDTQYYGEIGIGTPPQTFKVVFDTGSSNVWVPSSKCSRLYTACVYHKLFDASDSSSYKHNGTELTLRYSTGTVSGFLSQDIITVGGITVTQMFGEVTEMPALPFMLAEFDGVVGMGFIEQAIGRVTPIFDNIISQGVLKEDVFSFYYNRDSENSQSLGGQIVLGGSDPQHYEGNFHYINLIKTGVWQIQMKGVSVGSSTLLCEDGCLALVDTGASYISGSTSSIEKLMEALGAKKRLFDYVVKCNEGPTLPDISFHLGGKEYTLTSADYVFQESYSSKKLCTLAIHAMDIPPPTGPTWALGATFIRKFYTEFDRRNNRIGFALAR
Put plainly: Inhibition of human recombinant renin in PBS buffer at pH 7.4. Summed up: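 Recombinant human renin (3 pg/µL) in PBS with 1 mM EDTA, 0.1% BSA, pH 7.4, with human tetradecapeptide (1-14) substrate and hydroxyquinoline sulfate. Compounds diluted in DMSO; incubation 3 h at 37 °C. Angl accumulation measured; percent inhibition at each concentration, IC50 from curve fit. Average of at least two replicates.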

Data set [2] has as its target T1, Renin. Put plainly: Inhibition of human recombinant renin in human citreated-plasma. The gist of the method: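 Pooled human citrate plasma supplemented with recombinant human renin (150 pg/mL final). Compounds in DMSO at various concentrations added to plasma mixed with trapping anti-Angl antibody (final antiserum dilution 1:50,000) in Tris/EDTA, pH 7.2; incubation 2 h at 37 °C. Angl accumulation read by immunoassay; IC50 from curve fit. Average of at least two replicates.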

Data set [3] is described as follows: Volume of distribution at steady state in Sprague-Dawley rat at 30 mg/kg, po and 5 mg/kg, iv. It is filed as ADME, organism-based. Particulars: in vivo, read-out: Vdss.
Data set [4] in a line: Oral bioavailability in Sprague-Dawley rat at 30 mg/kg. It is filed as ADME, organism-based. The settings on record: in vivo.
A short description of data set [5]: Oral bioavailability in Beagle dog at 3 mg/kg. Particulars: in vivo. The class given is ADME, organism-based, Canis lupus familiaris.
Data set [6] is described as follows: Half life in Sprague-Dawley rat at 30 mg/kg, po and 5 mg/kg, iv. Particulars: in vivo. The class given is ADME, organism-based.
A further data set concerns the target Cytochrome P450 3A4 (Homo sapiens, UniProt P08684). Put plainly: Inhibition of CYP3A4 after 30 mins. The class given is ADME.
Data set [7] is described as follows: AUC in Sprague-Dawley rat at 30 mg/kg, po. Details: dose 30 mg/kg, route oral. It is filed as ADME, organism-based. Particulars: plasma.
A short description of data set [8]: AUC in Beagle dog at 3 mg/kg, po. The class given is ADME, organism-based, Canis lupus familiaris. The arrangement: dose 3 mg/kg, route oral. The settings on record: plasma.
The nature of data set [9]: Clearance in Beagle dog at 3 mg/kg, po and 1 mg/kg, iv. The class given is ADME, organism-based, Canis lupus familiaris. Particulars: in vivo.
Data set [10] can be described thus: Clearance in Sprague-Dawley rat at 30 mg/kg, po and 5 mg/kg, iv. The class given is ADME, organism-based. Particulars: in vivo.
Data set [11] can be described thus: Half life in Beagle dog at 3 mg/kg, po and 1 mg/kg, iv. Particulars: in vivo. It is filed as ADME, organism-based, Canis lupus familiaris.
Data set [12] is described as follows: Volume of distribution at steady state in Beagle dog at 3 mg/kg, po and 1 mg/kg, iv. The class given is ADME, organism-based, Canis lupus familiaris. Particulars: in vivo, read-out: Vdss.
Another data set concerns Rattus norvegicus. Kind of data set: Antihypertensive activity in telemetered double-transgenic rat assessed as decrease in blood pressure at 3 mg/kg, po after 2 days. It is filed as functional. The gist of the method:
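Telemetered double-transgenic rats (n = 8) dosed orally at 3 mpk. Blood pressure monitored by telemetry; maximum fall in mm Hg and duration of action recorded.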

A further data set relates to Canis familiaris. Kind of data set: Antihypertensive activity in Beagle assessed as prolongation of CV intervals at 12 uM, iv after 2 days. The class given is functional, Canis lupus familiaris. The gist of the method:
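Beagle dogs given compound intravenously up to 12 µM plasma exposure. QTc, PR and QRS intervals monitored for prolongation.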

For orientation: pIC50 means −log10 of the IC50, conventionally taken in molar units. The term bioavailability denotes the share of a dose that reaches the circulation, judged against a reference dose that is usually intravenous. A lower bioavailability goes with little systemic uptake. The half-life is the time in which the quantity being followed falls by half. A low value points to rapid decline. What is called AUC is the area under the concentration-time curve, a measure of exposure. Low values mean low exposure, high ones high exposure.

pIC50: −log10 of the molar value.

Cytochrome P450 3A4, sequence (P08684 whole entry): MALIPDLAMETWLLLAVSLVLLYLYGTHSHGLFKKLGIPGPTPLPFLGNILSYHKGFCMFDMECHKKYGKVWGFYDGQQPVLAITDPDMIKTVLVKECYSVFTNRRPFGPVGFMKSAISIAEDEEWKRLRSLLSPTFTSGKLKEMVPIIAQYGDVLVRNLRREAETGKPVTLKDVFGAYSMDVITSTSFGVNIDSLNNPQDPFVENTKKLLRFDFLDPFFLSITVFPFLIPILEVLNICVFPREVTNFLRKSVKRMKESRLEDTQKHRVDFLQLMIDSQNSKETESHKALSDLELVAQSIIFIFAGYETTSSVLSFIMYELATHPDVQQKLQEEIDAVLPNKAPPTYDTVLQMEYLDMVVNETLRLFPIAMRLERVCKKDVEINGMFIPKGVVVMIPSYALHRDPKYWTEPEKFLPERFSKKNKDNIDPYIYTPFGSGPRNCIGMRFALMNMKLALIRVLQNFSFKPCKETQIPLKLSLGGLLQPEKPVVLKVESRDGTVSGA

Regarding `NCCC(CC(=O)N(Cc1cccc(Cl)c1Cl)C1CC1)c1ccc(CCCOc2c(F)ccc(F)c2Cl)cc1` (stereo unspecified), at Renin [1], the negative logarithm of the IC50 (pIC50) is 6.19.
`COCCCc1ccc(Cl)c(CN(C(=O)C(CN)Cc2ccc(CCCOc3c(Cl)cc(C)cc3Cl)cc2)C2CC2)c1` (racemic): the pIC50 on Renin [1] is 9.59; at Renin [2], 8.24.
Turning to `Cc1cc(Cl)c(OCCCc2ccc(CC(CN)C(=O)N(Cc3cccc(Cl)c3Cl)C3CC3)cc2)c(Cl)c1` (stereo unspecified), the pIC50 is 9.40 at Renin [1] and 7.54 on Renin [2].
For `COCCCc1cc(CN(C(=O)[C@@H](CN)Cc2ccc(CCCOc3c(Cl)cc(C)cc3Cl)cc2)C2CC2)cc(OCCOC)c1`, the Vd in [3] stood at 3.6 L/kg; in [12] it was 15 L/kg. Also, the bioavailability in [4] amounted to 48%; in data set [5] it was 36%. Also, the half-life is 4 h in [6] and 7.5 h in [11]. On Cytochrome P450 3A4, the pIC50 is 5.89. The values for the AUC in data set [7] and in [8] were 27.5 µM·h and 0.7 µM·h, respectively. The clearance in data set [9] was found to be 35 mL/min/kg; in data set [10], 13 mL/min/kg. Also, the Activity in the data set with Rattus norvegicus is listed as 35 mmHg.
`Cc1cc(Cl)c(OCCCc2ccc(CC(CN)C(=O)N(Cc3cc(CCCO)ccc3Cl)C3CC3)cc2)c(Cl)c1` (stereo unspecified): the pIC50 was 10.05 on Renin [1] and 8.19 at Renin [2].
With `COCCOc1ccc(Cl)c(CN(C(=O)C(CN)Cc2ccc(CCCOc3c(Cl)cc(C)cc3Cl)cc2)C2CC2)c1` (stereo unspecified), the pIC50 at Renin [1] is 9.68.
With `Cc1cc(Cl)c(OCCCc2ccc(C[C@@H](CN)C(=O)N(Cc3cc(CCCC#N)ccc3Cl)C3CC3)cc2)c(Cl)c1`, the pIC50 at Renin [1] is 9.96; at Renin [2] it was 8.34.
As to `CC(=O)N(C)Cc1ccc(Cl)c(CN(C(=O)C(CN)Cc2ccc(CCCOc3c(Cl)cc(C)cc3Cl)cc2)C2CC2)c1` (stereo unspecified), the pIC50 is 8.54 on Renin [1] and 6.60 at Renin [2].
On to `O=C(C(CNCc1ccccc1)Cc1ccc(CCCOc2c(F)ccc(F)c2Cl)cc1)N(Cc1cccc(Cl)c1Cl)C1CC1` (stereo unspecified), for which the pIC50 at Renin [1] was 6.59.
In the case of `Cc1cc(Cl)c(OCCCc2ccc(CC(CN)C(=O)N(Cc3cc(CCC#N)ccc3Cl)C3CC3)cc2)c(Cl)c1` (stereo unspecified), the pIC50 at Renin [1] is 9.57; at Renin [2], 8.00.
Consider `CC(CN)(Cc1ccc(CCCOc2c(F)ccc(F)c2Cl)cc1)C(=O)N(Cc1cccc(Cl)c1Cl)C1CC1` (stereo unspecified), for which the pIC50 at Renin [1] is 6.68.
Take `CNCC(Cc1ccc(CCCOc2c(F)ccc(F)c2Cl)cc1)C(=O)N(Cc1cccc(Cl)c1Cl)C1CC1` (stereo unspecified): the pIC50 on Renin [1] is 8.72; on Renin [2] it was 6.46.
Regarding `Cc1cc(Cl)c(OCCCc2ccc(CC(CN)C(=O)N(Cc3cc(CCCN(C)C)ccc3Cl)C3CC3)cc2)c(Cl)c1` (stereo unspecified), the pIC50 is 8.82 at Renin [1] and 6.99 on Renin [2].
Consider `COCCc1ccc(Cl)c(CN(C(=O)C(CN)Cc2ccc(CCCOc3c(Cl)cc(C)cc3Cl)cc2)C2CC2)c1` (stereo unspecified), for which the pIC50 at Renin [1] is 9.72.
As to `COCCCc1cc(CN(C(=O)C(CN)Cc2ccc(CCCOc3c(Cl)cc(C)cc3Cl)cc2)C2CC2)c(Cl)c[n+]1[O-]` (stereo unspecified), the figures for the negative-log IC50 (pIC50) on Renin [1] and on Renin [2] were 9.52 and 8.74, respectively.
For `COCCCc1cc(Cl)c(Cl)c(CN(C(=O)C(CN)Cc2ccc(CCCOc3c(Cl)cc(C)cc3Cl)cc2)C2CC2)c1` (stereo unspecified), the pIC50 on Renin [1] was 9.59; at Renin [2], 7.51.
Consider `NCC(Cc1ccc(CCCOc2c(F)ccc(F)c2Cl)cc1)C(=O)N(Cc1cccc(Cl)c1Cl)C1CC1` (racemic), for which the pIC50 was 9.10 at Renin [1] and 7.68 at Renin [2].
On to `COCCCc1cc(CN(C(=O)C(CN)Cc2ccc(CCCOc3c(Cl)cc(C)cc3Cl)cc2)C2CC2)c(Cl)cn1` (stereo unspecified), for which the negative-log IC50 (pIC50) on Renin [1] was 9.72; at Renin [2], 8.66.
Turning to `COCCCc1ccc(Cl)c(CN(C(=O)[C@H](CN)Cc2ccc(CCCOc3c(Cl)cc(C)cc3Cl)cc2)C2CC2)c1`, the Vd came to 12 L/kg in [3] and 8.4 L/kg in data set [12]. For the same molecule, the bioavailability in data set [4] stood at 41%; in data set [5], 32%. Further, the Activity with Canis familiaris is recorded as below 5%; with Rattus norvegicus, 27 mmHg. For the same molecule, the half-life in data set [6] is 6 h; in data set [11], 17 h. Further, the pIC50 against Cytochrome P450 3A4 is 6.89; on Renin [1], 10.05; at Renin [2], 8.62. Besides, the AUC in data set [7] amounted to 8.3 µM·h; in data set [8] it was 1.3 µM·h. For the same molecule, the clearance stood at 16 mL/min/kg in data set [9] and 35 mL/min/kg in data set [10].
